Source: ChEMBL document CHEMBL4689842, “EUbOPEN Chemogenomics Library wave 1” (2021)
Several values for one entry are separate records, joined by “and”; a condition that tells them apart may be missing. Equal entries are not always repeated.

Test system: Fibroblast
Test: Multiplex assay against human fibroblast
Type: toxicity, cell-based
In short: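 Live cells were stained at seeding with Hoechst33342, BioTracker Green Microtubule Cytoskeleton Dye, MitoTracker Red and Annexin V Alexa Fluor 680. Following compound addition, they were imaged on a CQ1 microscope at 37°C and 5% CO2 and gated by CellPathfinder machine learning into Hoechst high-intensity objects or normal cells, with normal cells split into healthy, pyknosed or fragmented nuclei and pyknosed cells into mitotic or apoptotic. Tubulin, mitochondrial-mass and membrane-permeability phenotypes are per cents of healthy-nucleus cells.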

[1] = 12 h, 1 µM, compound concentration 1 uM, replicate 1
[2] = 12 h, 1 µM, compound concentration 1 uM, replicate 2
[3] = 12 h, 10 µM, compound concentration 10 uM, replicate 1
[4] = 12 h, 10 µM, compound concentration 10 uM, replicate 2
[5] = 24 h, 1 µM, compound concentration 1 uM, replicate 1
[6] = 24 h, 1 µM, compound concentration 1 uM, replicate 2
[7] = 24 h, 10 µM, compound concentration 10 uM, replicate 1
[8] = 24 h, 10 µM, compound concentration 10 uM, replicate 2
[9] = 48 h, 10 µM, compound concentration 10 uM, replicate 1
[10] = 48 h, 10 µM, compound concentration 10 uM, replicate 2

In the case of CC(C)Oc1ccc(C(=O)N[C@H](CNC(=O)CN(C)C)Cc2ccc(-c3cn4cccc([C@H](C)O)c4n3)cc2)cc1Cl [GSK-923295A], the “Population Apoptotic (%)” value [1] is reported as 71%, the “Population Fragmented Nuclei (%)” value [1] is reported as 32% and the “Population Healthy Nuclei (%)” value [1] is reported as 48%. For the same compound, the “Population Hoechst High Intensity Objects (%)” value [1] was 12%, the “Population Membrane Permeable-Phenotype (%)” value [1] was 9% and the “Population Mitochondria Different-Phenotype (%)” value [1] was 5%. For the same compound, the “Population Mitotic Cells (%)” value [1] was 28%, the “Population Normal (%)” value [1] was 87% and the “Population Pyknosed Nuclei (%)” value [1] was 18%. The “Population Tubulin-Different-Phenotype (%)” value [1] was 20%, the “Total Cell Count” value [1] was 256 and the “Population Apoptotic (%)” value [2] was 100%. For the same compound, the “Population Fragmented Nuclei (%)” value [2] was 49%, the “Population Healthy Nuclei (%)” value [2] was 43% and the “Population Hoechst High Intensity Objects (%)” value [2] was 31%. For the same compound, the “Population Mitochondria Different-Phenotype (%)” value [2] was 31%, the “Population Mitotic Cells (%)” value [2] was 0% and the “Population Normal (%)” value [2] was 68%. For the same compound, the “Population Pyknosed Nuclei (%)” value [2] was 7%, the “Population Tubulin-Different-Phenotype (%)” value [2] was 40% and the “Total Cell Count” value [2] was 74. For the same compound, the “Population Apoptotic (%)” value [3] was 53% and 65%, the “Population Fragmented Nuclei (%)” value [3] was 34% and 27% and the “Population Healthy Nuclei (%)” value [3] was 34% and 50%. For the same compound, the “Population Hoechst High Intensity Objects (%)” value [3] was 30% and 28%, the “Population Mitochondria Different-Phenotype (%)” value [3] was 11% and 7% and the “Population Mitotic Cells (%)” value [3] was 46% and 34%. The “Population Normal (%)” value [3] was 69% and 71%, the “Population Pyknosed Nuclei (%)” value [3] was 30% and 21% and the “Population Tubulin-Different-Phenotype (%)” value [3] was 82% and 59%. For the same compound, the “Population Apoptotic (%)” value [4] was 75% and 30%, the “Population Healthy Nuclei (%)” value [4] was 28% and 73% and the “Population Membrane Permeable-Phenotype (%)” value [4] was 42% and 30%. The “Population Mitotic Cells (%)” value [4] was 25% and 69%, the “Population Normal (%)” value [4] was 65% and 97% and the “Population Pyknosed Nuclei (%)” value [4] was 16% and 17%. For the same compound, the “Population Tubulin-Different-Phenotype (%)” value [4] was 92% and 100%, the “Total Cell Count” value [4] was 75 and 76 and the “Population Apoptotic (%)” value [5] was 65%. The “Population Fragmented Nuclei (%)” value [5] was 27%, the “Population Healthy Nuclei (%)” value [5] was 58% and the “Population Hoechst High Intensity Objects (%)” value [5] was 18%. The “Population Membrane Permeable-Phenotype (%)” value [5] was 6%, the “Population Mitochondria Different-Phenotype (%)” value [5] was 7% and the “Population Mitotic Cells (%)” value [5] was 34%. The “Population Normal (%)” value [5] was 81%, the “Population Pyknosed Nuclei (%)” value [5] was 14% and the “Population Tubulin-Different-Phenotype (%)” value [5] was 10%. For the same compound, the “Total Cell Count” value [5] was 266, the “Population Apoptotic (%)” value [6] was 100% and the “Population Fragmented Nuclei (%)” value [6] was 58%. The “Population Healthy Nuclei (%)” value [6] was 34%, the “Population Hoechst High Intensity Objects (%)” value [6] was 26% and the “Population Membrane Permeable-Phenotype (%)” value [6] was 10%. For the same compound, the “Population Mitochondria Different-Phenotype (%)” value [6] was 15%, the “Population Mitotic Cells (%)” value [6] was 0% and the “Population Normal (%)” value [6] was 73%. For the same compound, the “Population Pyknosed Nuclei (%)” value [6] was 6%, the “Population Tubulin-Different-Phenotype (%)” value [6] was 25% and the “Total Cell Count” value [6] was 79. For the same compound, the “Population Apoptotic (%)” value [7] was 64% and 60%, the “Population Fragmented Nuclei (%)” value [7] was 34% and 27% and the “Population Healthy Nuclei (%)” value [7] was 44% and 54%. The “Population Hoechst High Intensity Objects (%)” value [7] was 34% and 39%, the “Population Membrane Permeable-Phenotype (%)” value [7] was 26% and 10% and the “Population Mitochondria Different-Phenotype (%)” value [7] was 26% and 11%. The “Population Mitotic Cells (%)” value [7] was 35% and 39%, the “Population Normal (%)” value [7] was 65% and 60% and the “Population Pyknosed Nuclei (%)” value [7] was 20% and 17%. The “Population Tubulin-Different-Phenotype (%)” value [7] was 76% and 61%, the “Population Apoptotic (%)” value [8] was 75% and 35% and the “Population Healthy Nuclei (%)” value [8] was 35% and 64%. The “Population Mitochondria Different-Phenotype (%)” value [8] was 96%, the “Population Mitotic Cells (%)” value [8] was 25% and 65% and the “Population Normal (%)” value [8] was 50% and 97%. The “Population Pyknosed Nuclei (%)” value [8] was 9% and 24%, the “Population Tubulin-Different-Phenotype (%)” value [8] was 73% and 100% and the “Total Cell Count” value [8] was 83 and 72. For the same compound, the “Population Apoptotic (%)” value [9] was 71%, the “Population Fragmented Nuclei (%)” value [9] was 35% and the “Population Healthy Nuclei (%)” value [9] was 50%. The “Population Hoechst High Intensity Objects (%)” value [9] was 46%, the “Population Membrane Permeable-Phenotype (%)” value [9] was 11% and the “Population Mitochondria Different-Phenotype (%)” value [9] was 7%. For the same compound, the “Population Mitotic Cells (%)” value [9] was 28%, the “Population Normal (%)” value [9] was 53% and the “Population Pyknosed Nuclei (%)” value [9] was 13%. For the same compound, the “Population Tubulin-Different-Phenotype (%)” value [9] was 65%, the “Total Cell Count” value [9] was 96 and the “Population Apoptotic (%)” value [10] was 57%. For the same compound, the “Population Fragmented Nuclei (%)” value [10] was 32%, the “Population Healthy Nuclei (%)” value [10] was 55% and the “Population Hoechst High Intensity Objects (%)” value [10] was 35%. The “Population Membrane Permeable-Phenotype (%)” value [10] was 9%, the “Population Mitochondria Different-Phenotype (%)” value [10] was 6% and the “Population Mitotic Cells (%)” value [10] was 42%. For the same compound, the “Population Normal (%)” value [10] was 64%, the “Population Pyknosed Nuclei (%)” value [10] was 11% and the “Population Tubulin-Different-Phenotype (%)” value [10] was 71%. The “Total Cell Count” value [10] was 281.

In the case of CCOc1cc2ncc(C#N)c(Nc3ccc(OCc4cccc(F)c4)c(Cl)c3)c2cc1NC(=O)/C=C/CN(C)C [HKI-357], the “Population Apoptotic (%)” value [1] is reported as 72%, the “Population Fragmented Nuclei (%)” value [1] is reported as 21% and the “Population Healthy Nuclei (%)” value [1] is reported as 60%. The “Population Hoechst High Intensity Objects (%)” value [1] was 14%, the “Population Membrane Permeable-Phenotype (%)” value [1] was 7% and the “Population Mitochondria Different-Phenotype (%)” value [1] was 7%. For the same compound, the “Population Mitotic Cells (%)” value [1] was 27%, the “Population Normal (%)” value [1] was 85% and the “Population Pyknosed Nuclei (%)” value [1] was 18%. The “Population Tubulin-Different-Phenotype (%)” value [1] was 11%, the “Total Cell Count” value [1] was 223 and the “Population Apoptotic (%)” value [2] was 33%. The “Population Fragmented Nuclei (%)” value [2] was 60%, the “Population Healthy Nuclei (%)” value [2] was 31% and the “Population Hoechst High Intensity Objects (%)” value [2] was 34%. For the same compound, the “Population Membrane Permeable-Phenotype (%)” value [2] was 4%, the “Population Mitochondria Different-Phenotype (%)” value [2] was 9% and the “Population Mitotic Cells (%)” value [2] was 66%. For the same compound, the “Population Normal (%)” value [2] was 65%, the “Population Pyknosed Nuclei (%)” value [2] was 8% and the “Population Tubulin-Different-Phenotype (%)” value [2] was 13%. For the same compound, the “Total Cell Count” value [2] was 107, the “Population Apoptotic (%)” value [3] was 76% and the “Population Fragmented Nuclei (%)” value [3] was 42%. The “Population Healthy Nuclei (%)” value [3] was 37%, the “Population Hoechst High Intensity Objects (%)” value [3] was 13% and the “Population Membrane Permeable-Phenotype (%)” value [3] was 15%. The “Population Mitochondria Different-Phenotype (%)” value [3] was 12%, the “Population Mitotic Cells (%)” value [3] was 23% and the “Population Normal (%)” value [3] was 86%. For the same compound, the “Population Pyknosed Nuclei (%)” value [3] was 20%, the “Population Tubulin-Different-Phenotype (%)” value [3] was 46% and the “Total Cell Count” value [3] was 368. For the same compound, the “Population Apoptotic (%)” value [4] was 37%, the “Population Fragmented Nuclei (%)” value [4] was 61% and the “Population Healthy Nuclei (%)” value [4] was 20%. The “Population Hoechst High Intensity Objects (%)” value [4] was 46%, the “Population Mitochondria Different-Phenotype (%)” value [4] was 26% and the “Population Mitotic Cells (%)” value [4] was 62%. For the same compound, the “Population Normal (%)” value [4] was 53%, the “Population Pyknosed Nuclei (%)” value [4] was 17% and the “Population Tubulin-Different-Phenotype (%)” value [4] was 78%. The “Total Cell Count” value [4] was 170, the “Population Apoptotic (%)” value [5] was 57% and the “Population Fragmented Nuclei (%)” value [5] was 23%. The “Population Healthy Nuclei (%)” value [5] was 57%, the “Population Hoechst High Intensity Objects (%)” value [5] was 15% and the “Population Membrane Permeable-Phenotype (%)” value [5] was 6%. For the same compound, the “Population Mitochondria Different-Phenotype (%)” value [5] was 3%, the “Population Mitotic Cells (%)” value [5] was 42% and the “Population Normal (%)” value [5] was 84%. For the same compound, the “Population Pyknosed Nuclei (%)” value [5] was 18%, the “Population Tubulin-Different-Phenotype (%)” value [5] was 5% and the “Total Cell Count” value [5] was 238. The “Population Apoptotic (%)” value [6] was 60%, the “Population Fragmented Nuclei (%)” value [6] was 59% and the “Population Healthy Nuclei (%)” value [6] was 33%. The “Population Hoechst High Intensity Objects (%)” value [6] was 31%, the “Population Membrane Permeable-Phenotype (%)” value [6] was 13% and the “Population Mitochondria Different-Phenotype (%)” value [6] was 4%. The “Population Mitotic Cells (%)” value [6] was 40%, the “Population Normal (%)” value [6] was 68% and the “Population Pyknosed Nuclei (%)” value [6] was 7%. For the same compound, the “Population Tubulin-Different-Phenotype (%)” value [6] was 18%, the “Total Cell Count” value [6] was 97 and the “Population Apoptotic (%)” value [7] was 73%. The “Population Fragmented Nuclei (%)” value [7] was 44%, the “Population Healthy Nuclei (%)” value [7] was 42% and the “Population Hoechst High Intensity Objects (%)” value [7] was 19%. For the same compound, the “Population Membrane Permeable-Phenotype (%)” value [7] was 5%, the “Population Mitochondria Different-Phenotype (%)” value [7] was 7% and the “Population Mitotic Cells (%)” value [7] was 26%. The “Population Normal (%)” value [7] was 80%, the “Population Pyknosed Nuclei (%)” value [7] was 12% and the “Population Tubulin-Different-Phenotype (%)” value [7] was 39%. The “Total Cell Count” value [7] was 409, the “Population Apoptotic (%)” value [8] was 63% and the “Population Fragmented Nuclei (%)” value [8] was 69%. For the same compound, the “Population Healthy Nuclei (%)” value [8] was 19%, the “Population Hoechst High Intensity Objects (%)” value [8] was 45% and the “Population Membrane Permeable-Phenotype (%)” value [8] was 4%. The “Population Mitochondria Different-Phenotype (%)” value [8] was 23%, the “Population Mitotic Cells (%)” value [8] was 36% and the “Population Normal (%)” value [8] was 54%. The “Population Pyknosed Nuclei (%)” value [8] was 10%, the “Population Tubulin-Different-Phenotype (%)” value [8] was 66% and the “Total Cell Count” value [8] was 193.
